Measured values taken from PubChem BioAssay AID624085 (The Scripps Research Institute Molecular Screening Center, 2012).
The source made the active and inactive calls.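 How the source made its calls: active means IMP-1 enzyme inhibition with IC50 of 10 µM or lower; inactive means IC50 above 10 µM.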

Target: metallo-beta-lactamase IMP-1 (Pseudomonas aeruginosa)
Assay: IMP-1 metallo-beta-lactamase inhibitors, IC50, late-stage follow-up, selectivity assay, biochemical, absorbance (AID 624085)
Conditions: purified IMP-1, nitrocefin hydrolysis, epi-absorbance
How it was run: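 Material: purified IMP-1 metallo-beta-lactamase enzyme. Reagent: nitrocefin substrate. Dosing: dilution series per compound, highest nominal amount 60 µM. Timing: 15 min compound–enzyme pre-incubation, then 25 min substrate reaction at 25 °C. Signal: fluorescence quench readout, 480/530 nm, EDTA-stopped. Controls: wells lacking enzyme. Repeats: triplicate wells per concentration. Format: White microtiter plates.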

| Structure (SMILES) | IC50 |
| --- | --- |
| CN1CCN(NC(=O)CN2C(=O)/C(=C/c3c(Cl)cccc3Cl)SC2=S)CC1 | inactive |
| CN1CCN(NC(=O)CN2C(=O)/C(=C/c3c(Cl)ccc(Cl)c3Cl)SC2=S)CC1 | 3.02 µM |
